Measurements of several laboratories.
Lines come from different studies, so protocols differ.
Target: Serine/threonine-protein kinase Chk1 (CHEK1, Homo sapiens, UniProt O14757)
One construct used (O14757 1-476): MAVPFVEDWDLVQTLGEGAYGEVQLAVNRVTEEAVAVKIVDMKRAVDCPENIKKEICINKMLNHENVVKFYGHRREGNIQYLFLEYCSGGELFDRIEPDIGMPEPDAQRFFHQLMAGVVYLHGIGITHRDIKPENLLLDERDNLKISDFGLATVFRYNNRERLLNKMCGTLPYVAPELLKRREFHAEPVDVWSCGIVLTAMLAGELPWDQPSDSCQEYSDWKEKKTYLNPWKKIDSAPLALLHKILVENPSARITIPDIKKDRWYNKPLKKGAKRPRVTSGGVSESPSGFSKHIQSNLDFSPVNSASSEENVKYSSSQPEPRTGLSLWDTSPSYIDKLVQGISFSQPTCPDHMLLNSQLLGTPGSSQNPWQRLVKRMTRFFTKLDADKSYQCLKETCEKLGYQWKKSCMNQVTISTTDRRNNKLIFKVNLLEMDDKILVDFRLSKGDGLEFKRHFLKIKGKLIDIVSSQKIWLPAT

Compound | observed | mode | method | cell line | concentration | measurement | value
Nc1nc(Nc2ccccc2)sc1C(=O)c1c(F)cccc1F | enzyme activity | inhibitor |  |  | 10 µM | remaining activity | 86%
COc1cc(Nc2cnc(C#N)c(O[C@H](C)CN(C)C)n2)ncc1-c1cnn(C)c1 | enzyme activity | inhibitor | radiometric |  | 1 µM | remaining activity | 17%
CCN(CC)CCNC(=O)c1c(C)[nH]c(/C=C2\C(=O)Nc3ccc(F)cc32)c1C | cell-free assay |  |  |  | 0.5 µM | remaining signal | 29.2%
COc1ccc2cc(OCC3(C(=O)O)CN(C(=O)c4ccc(F)cc4)C3)ccc2c1 | cell-free assay |  | competition with immobilised ligand |  | 1 µM | remaining binding | 87%
Cc1cc(NC(=O)c2cccc3cc(-c4cccc5[nH]nc(N)c45)ccc23)ccc1F | enzyme activity | inhibitor |  |  | 0.1 µM | activity vs control | 96%
Cc1cnc(NC2CCOCC2)nc1-n1cnc(C(=O)NC(CN)c2cc(F)cc(Cl)c2)c1 (stereo not drawn) | enzyme activity | inhibitor | radiometric |  | 1 µM | remaining activity | 35%
C#Cc1cccc(Nc2ncnc3cc(OCCOC)c(OCCOC)cc23)c1 | cell-free assay |  |  |  | 0.5 µM | remaining signal | 95.1%
Oc1cccc(-c2nc(N3CCOCC3)c3oc4ncccc4c3n2)c1 | enzyme activity | inhibitor |  |  | 10 µM | remaining activity | 115%
CNC(=O)Nc1ccc2c(c1)[C@@]1(CC2)OC(=O)N(CC(=O)N(Cc2ccc(F)cc2)[C@@H](C)C(F)(F)F)C1=O | cell-free assay |  | competition with immobilised ligand |  | 1 µM | remaining binding | 100%
Clc1ccc(Nc2nnc(Cc3ccncc3)c3ccccc23)cc1 | cell-free assay |  |  |  | 0.5 µM | remaining signal | 96.5%
CC(C)(C)c1nc2c(s1)c1nc(N)ncc1c1ccc(NS(=O)(=O)c3c(F)cccc3F)c(F)c12 | enzyme activity | inhibitor | radiometric |  | 1 µM | remaining activity | 94%
COCCOc1nc(-c2ccc(Cl)nc2)nc2c1CN(C(=O)c1ncn3ccccc13)CC2 | cell-free assay |  | competition with immobilised ligand |  | 0.1 µM | remaining binding | 100%
O=C(Nc1cnn(-c2csc(C(=O)NC3COC3)c2)c1)Nc1c(F)cccc1Cl | enzyme activity | inhibitor |  |  | 5 µM | remaining activity | 141%
COc1cc2c(Nc3ccc(Br)cc3F)ncnc2cc1OCC1CCN(C)CC1 | cell-free assay |  |  |  | 0.5 µM | remaining signal | 94.4%
C[C@@]1(Cc2ccc(C#N)cc2)C(=O)N(c2cc(Cl)cc(Cl)c2)c2ncc(C(=O)NC3(c4nc(C5CCC5)no4)CC3)n21 | cell-free assay |  | competition with immobilised ligand |  | 1 µM | remaining binding | 90%
O=C1NC(=O)c2cc(Nc3ccc(F)cc3)c(Nc3ccc(F)cc3)cc21 | cell-free assay |  |  |  | 0.5 µM | remaining signal | 104%
Cc1sc(C(=O)NC2COC2)cc1-n1cc(NC(=O)Nc2c(F)cccc2Cl)cn1 | enzyme activity | inhibitor |  |  | 10 µM | remaining activity | 118%
CCS(=O)(=O)c1cc2cc(C[C@](O)(CC(C)(C)c3ccc(F)cc3C(N)=O)C(F)(F)F)[nH]c2cn1 | cell-free assay |  | competition with immobilised ligand |  | 1 µM | remaining binding | 97%
CCN1CCN(Cc2ccc(NC(=O)c3ccc(C)c(/C=C/c4cnc5[nH]ccc5c4OC)c3)cc2C(F)(F)F)CC1 | target engagement in cells | inhibitor | chemoproteomics | A-375 | 5 µM | inhibition | -51.1%
CN(C)C1CCN(CC#Cc2nn(C3CCCC3)c3nc(NCc4ccccc4)ncc23)C1 (stereo not drawn) | enzyme activity | inhibitor | FRET |  | 0.1 µM | inhibition | 2%
O=C(NS(=O)(=O)c1ccc(NCC2CCOCC2)c([N+](=O)[O-])c1)c1ccc(N2CCN(Cc3ccc(C(F)(F)F)cc3-c3ccc(Cl)cc3)CC2)cc1Oc1cnc2[nH]ccc2c1 | cell-free assay |  | competition with immobilised ligand |  | 1 µM | remaining binding | 100%
Cn1c(=O)n(-c2ccc(C(C)(C)C#N)cc2)c2c3cc(-c4cnc5ccccc5c4)ccc3ncc21 | enzyme activity | inhibitor |  |  | 10 µM | remaining activity | 146%
Nc1cnc(N2CCc3cc(S(=O)(=O)Nc4c(F)cc(Cl)cc4F)cc(N4CCCC4=O)c32)nc1 | cell-free assay |  | competition with immobilised ligand |  | 1 µM | remaining binding | 95%
Nc1nc(NC2CCCCC2)sc1C(=O)c1ccccc1 | enzyme activity | inhibitor |  |  | 10 µM | remaining activity | 96%
